From paper PMC3951241 (Journal of medicinal chemistry, 2013)
Like-named read-outs stand apart in the source and are kept apart here.

Legend:
[1] = system: mice; assay: Anesthesia; type: in vivo, mouse; settings: tail vein injection
Procedure, shortened: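 Mice received test compound by tail vein injection, dissolved in 22.5% aqueous 2-(hydroxypropyl)-β-cyclodextrin. Lower doses were made by serial dilution of the 8 mg/kg stock solution with 0.9% saline. Anesthesia was scored as loss of righting reflex (LRR), and LRR duration was recorded at each dose.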

[2] = system: tadpoles; settings: cited from earlier work
[3] = system: mice; settings: tail vein injection, previously found ref 15, cited from earlier work
[4] = target: rat wild type α1β2γ2L GABAA receptors (Rattus norvegicus, UniProt P62813+P63138); assay: Single-channel recordings in HEK 293 cells; type: cell-based; settings: 50 μM GABA + 20 μM compound; for OT long, mean duration of the longest-lived intracluster open time component: 4-7 patches
Procedure, shortened: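 Single-channel currents from the rat wild-type α1β2γ2L GABAA receptor, activated by 50 μM GABA alone (control) or with 20 μM test compound; 4-7 patches per condition. Intracluster open-time histograms were fitted to sums of two or three exponentials, and closed-time histograms to three. Mean duration and fraction of the longest open component, and fraction of the longest closed component, were analysed statistically.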

[5] = system: tadpoles; assay: Tadpole loss of righting reflex; type: in vivo; settings: for tadpole LRR EC50: loss of righting reflex, None = no effect at 10 μM; for tadpole LRR EC50 / Tadpole LSR EC50: ± SEM; for Tadpole LSR EC50: loss of swimming reflex, None = all animals had a swimming response at 10 μM test compound; for EC50: read-out: Tadpole LSR EC50
[6] = system: picrotoxin binding site on the heterogeneous GABAA receptors found in rat brain membranes; assay: [35S]TBPS displacement from rat brain membranes; settings: comparison of IC50 values

Structure (SMILES): CC(=O)[C@H]1CC[C@H]2[C@@H]3CC[C@H]4C[C@H](O)CC[C@]4(C)[C@H]3C(=O)C[C@]12C [compound 6, alphaxalone]
- duration of LRR in mice ([1]; 16 mg/kg): about 4 min
- EC50 ([2]; read-out: Tadpole LSR EC50, loss of swimming reflex, literature values ref 48): 5.48 ± 0.11 µM
- EC50 ([2]; read-out: tadpole LRR EC50, loss of righting reflex, literature values ref 48): 1.12 ± 0.14 µM
- duration of LRR in mice ([3]; 8 mg/kg): less than 1 min
- threshold dose for LRR in mice [3]: 8 mg/kg

Structure (SMILES): C[C@]12CC[C@@H](O)C[C@@H]1CC[C@@H]1[C@@H]2CC[C@]2(C)C(=O)CC[C@@H]12 [compound 1, Androsterone]
- EC50 ([2]; read-out: tadpole LRR EC50, loss of righting reflex, literature values ref 9): 3.38 ± 0.9 µM

Structure (SMILES): O=C1C[C@@H]2CC[C@H]3[C@@H](CC[C@@H]4C[C@@H](O)CC[C@H]43)[C@@H]2C1 (single isomer, unassigned) [ent-12, (3β,5β,8α,9β,10α,13α,14β)-3-Hydroxygonan-16-one]
- OT long, mean duration of the longest-lived intracluster open time component [4]: 11.5 ± 3.3 ms
- closed time, first listed component, duration ([4]; sample patch of Figure 3): 0.25 ms
- closed time, first listed component, fraction ([4]; sample patch of Figure 3): 54%
- closed time, second listed component, duration ([4]; sample patch of Figure 3): 2.0 ms
- closed time, second listed component, fraction ([4]; sample patch of Figure 3): 24%
- closed time, third listed component, duration ([4]; sample patch of Figure 3): 27.8 ms
- closed time, third listed component, fraction ([4]; sample patch of Figure 3): 22%
- open time, first listed component, duration ([4]; sample patch of Figure 3): 0.29 ms
- open time, first listed component, fraction ([4]; sample patch of Figure 3): 29%
- open time, second listed component, duration ([4]; sample patch of Figure 3): 2.1 ms
- open time, second listed component, fraction ([4]; sample patch of Figure 3): 23%
- open time, third listed component, duration ([4]; sample patch of Figure 3): 13.2 ms
- open time, third listed component, fraction ([4]; sample patch of Figure 3): 48%
- tadpole LRR EC50 [5]: neither LRR nor LSR and None
- Tadpole LSR EC50 [5]: neither LRR nor LSR and None

Structure (SMILES): C[C@@]12CC[C@H]3[C@@H](CC[C@@H]4C[C@@H](O)CC[C@]43C)[C@@H]1CC(=O)C2 (single isomer, unassigned) [ent-7, (3β,5β,8α,9β,10α,13α,14β)-3-Hydroxyandrostan-16-one]
- fold increase in [35S]TBPS displacement potency relative to ent-1 [6]: about four
- OT long, mean duration of the longest-lived intracluster open time component [4]: 12.4 ± 3.4 ms
- closed time, first listed component, duration ([4]; sample patch of Figure 3): 0.27 ms
- closed time, first listed component, fraction ([4]; sample patch of Figure 3): 71%
- closed time, second listed component, duration ([4]; sample patch of Figure 3): 2.1 ms
- closed time, second listed component, fraction ([4]; sample patch of Figure 3): 24%
- closed time, third listed component, duration ([4]; sample patch of Figure 3): 25.0 ms
- closed time, third listed component, fraction ([4]; sample patch of Figure 3): 5%
- open time, first listed component, duration ([4]; sample patch of Figure 3): 0.64 ms
- open time, first listed component, fraction ([4]; sample patch of Figure 3): 39%
- open time, second listed component, duration ([4]; sample patch of Figure 3): 10.9 ms
- open time, second listed component, fraction ([4]; sample patch of Figure 3): 61%
- fold lower tadpole LRR EC50 relative to ent-1 ([5]; comparison of EC50 values): ~ three
- fold lower tadpole LSR EC50 relative to ent-1 ([5]; comparison of EC50 values): ~ three
- duration of LRR in mice ([1]; 8 mg/kg): about 3 min
- duration of LRR in mice ([1]; 16 mg/kg): about 7 min

Structure (SMILES): CO[C@H]1C[C@@]2(C)[C@@H](CC[C@@H]3[C@@H]2CC[C@]2(C)C(=O)CC[C@@H]32)C[C@@H]1O [compound 2, (2β,3α,5α)-3-Hydroxy-2-methoxyandrostan-17-one]
- fold decrease in [35S]TBPS displacement potency relative to steroid 1 [6]: about five
- EC50 [5]: > 10 µM

Structure (SMILES): CO[C@@H]1C[C@]2(C)[C@H](CC[C@@H]3[C@@H]2CC[C@@]2(C)C(=O)CC[C@@H]32)C[C@H]1O (single isomer, unassigned) [ent-2, (2α,3β,5β,8α,9β,10α,13α,14β)-3-Hydroxy-2-methoxyandrostan-17-one]
- fold decrease in [35S]TBPS displacement potency relative to ent-1 [6]: about 21 fold
- EC50 [5]: > 10 µM

Structure (SMILES): CO[C@H]1[C@H](O)CC[C@]2(C)[C@H]3CC[C@]4(C)C(=O)CC[C@H]4[C@@H]3CC[C@@H]12 [compound 3, (3α,4β,5α)-3-Hydroxy-4-methoxyandrostan-17-one]
- tadpole LRR EC50 [5]: None
- Tadpole LSR EC50 [5]: None

Structure (SMILES): C[C@]12CC[C@@H](O)C[C@@H]1CC[C@@H]1[C@@H]2C(=O)C[C@]2(C)/C(=C\C#N)CC[C@@H]12 [compound 4, [3α,5α,17(20)Z]-3-Hydroxy-11-oxopregn-17(20)-ene-21-nitrile]
- EC50 ([2]; read-out: Tadpole LSR EC50, loss of swimming reflex, literature values ref 15): 5.48 ± 0.2 µM
- EC50 ([2]; read-out: tadpole LRR EC50, loss of righting reflex, literature values ref 15): 1.44 ± 0.2 µM

Structure (SMILES): CO[C@H]1[C@H]2CC[C@H]3[C@@H]4CC(=O)C[C@]4(C)CC[C@@H]3[C@]2(C)CC[C@@H]1O (single isomer, unassigned) [ent-9, (3β,4α,5β,8α,9β,10α,13α,14β)-3-Hydroxy-4-methoxyandrostan-16-one]
- OT long, mean duration of the longest-lived intracluster open time component [4]: 17.7 ± 6.6 ms
- closed time, first listed component, duration ([4]; sample patch of Figure 3): 0.24 ms
- closed time, first listed component, fraction ([4]; sample patch of Figure 3): 67%
- closed time, second listed component, fraction ([4]; sample patch of Figure 3): 28%
- closed time, third listed component, duration ([4]; sample patch of Figure 3): 14.3 ms
- closed time, third listed component, fraction ([4]; sample patch of Figure 3): 6%
- open time, first listed component, duration ([4]; sample patch of Figure 3): 0.80 ms
- open time, first listed component, fraction ([4]; sample patch of Figure 3): 52%
- open time, second listed component, duration ([4]; sample patch of Figure 3): 30.3 ms
- open time, second listed component, fraction ([4]; sample patch of Figure 3): 48%
- duration of LRR in mice ([1]; 2 mg/kg (threshold dose)): about 1 min
- duration of LRR in mice ([1]; 4 mg/kg): about 5 min
- duration of LRR in mice ([1]; 8 mg/kg): about 9 min
- threshold dose for LRR in mice [1]: 2 mg/kg

Structure (SMILES): CC(=O)[C@H]1CC[C@H]2[C@@H]3CC[C@H]4C[C@H](O)CC[C@]4(C)[C@H]3CC[C@]12C [compound 5, allopregnanolone]
- EC50 ([2]; read-out: Tadpole LSR EC50, loss of swimming reflex, literature values ref 46): 5.5 ± 0.5 µM
- EC50 ([2]; read-out: tadpole LRR EC50, loss of righting reflex, literature values ref 46): 0.42 ± 0.04 µM

Structure (SMILES): CO[C@@H]1C[C@]2(C)[C@H](CC[C@H]3[C@@H]4CC(=O)C[C@]4(C)CC[C@@H]32)C[C@H]1O (single isomer, unassigned) [ent-8, (2α,3β,5β,8α,9β,10α,13α,14β)-3-Hydroxy-2-methoxyandrostan-16-one]
- fold decrease in [35S]TBPS displacement potency relative to ent-7 [6]: about 37 fold
- fold higher tadpole LRR EC50 relative to ent-7 ([5]; comparison of EC50 values): ~ five
- fold higher tadpole LSR EC50 relative to ent-7 ([5]; comparison of EC50 values): ~ five
